Like-named read-outs stand apart in the source and are kept apart here.
How the values were obtained:
PRMT3 = PRMT3 (Homo sapiens, UniProt O60678); experiment: SAHH-coupled assay, PRMT3; format: biochemical
How it was run: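 A fluorescence-based coupled assay used S-adenosyl-L-homocysteine hydrolase to follow conversion of cofactor SAM to SAH by the methyltransferase. IC50 values are the average of at least two separate experiments.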

[1] = test system: retrovirus long terminal repeat and MAGEA2 promoter in mES cells; experiment: Bisulfite sequencing DNA methylation in mES cells; format: cell-based, mouse; conditions: after 10 d of treatment
How it was run: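 J1 mouse ES cells were grown on 0.1% gelatin in DMEM with 15% ES-qualified FBS, 4 mM L-glutamine, 0.1 mM nonessential amino acids, 1 mM pyruvate, 0.55 mM 2-mercaptoethanol and LIF. They carried a silenced HSC1 retroviral EGFP-puromycin reporter driven by the EF1a promoter.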

[2] = Stability in cell media with or without cells; format: in vitro ADME; conditions: with or without MCF7, U2OS or H1299 cells, two types of cell media, 65 h
MCF7 cells = experiment: Clonogenicity assay, MCF7; format: cell-based, human
G9a [3] = molecular target: T1, G9a (Homo sapiens, UniProt Q96KQ7); experiment: Surface plasmon resonance; format: binding; conditions: SPR
T1 sequence (Q96KQ7 1-1210): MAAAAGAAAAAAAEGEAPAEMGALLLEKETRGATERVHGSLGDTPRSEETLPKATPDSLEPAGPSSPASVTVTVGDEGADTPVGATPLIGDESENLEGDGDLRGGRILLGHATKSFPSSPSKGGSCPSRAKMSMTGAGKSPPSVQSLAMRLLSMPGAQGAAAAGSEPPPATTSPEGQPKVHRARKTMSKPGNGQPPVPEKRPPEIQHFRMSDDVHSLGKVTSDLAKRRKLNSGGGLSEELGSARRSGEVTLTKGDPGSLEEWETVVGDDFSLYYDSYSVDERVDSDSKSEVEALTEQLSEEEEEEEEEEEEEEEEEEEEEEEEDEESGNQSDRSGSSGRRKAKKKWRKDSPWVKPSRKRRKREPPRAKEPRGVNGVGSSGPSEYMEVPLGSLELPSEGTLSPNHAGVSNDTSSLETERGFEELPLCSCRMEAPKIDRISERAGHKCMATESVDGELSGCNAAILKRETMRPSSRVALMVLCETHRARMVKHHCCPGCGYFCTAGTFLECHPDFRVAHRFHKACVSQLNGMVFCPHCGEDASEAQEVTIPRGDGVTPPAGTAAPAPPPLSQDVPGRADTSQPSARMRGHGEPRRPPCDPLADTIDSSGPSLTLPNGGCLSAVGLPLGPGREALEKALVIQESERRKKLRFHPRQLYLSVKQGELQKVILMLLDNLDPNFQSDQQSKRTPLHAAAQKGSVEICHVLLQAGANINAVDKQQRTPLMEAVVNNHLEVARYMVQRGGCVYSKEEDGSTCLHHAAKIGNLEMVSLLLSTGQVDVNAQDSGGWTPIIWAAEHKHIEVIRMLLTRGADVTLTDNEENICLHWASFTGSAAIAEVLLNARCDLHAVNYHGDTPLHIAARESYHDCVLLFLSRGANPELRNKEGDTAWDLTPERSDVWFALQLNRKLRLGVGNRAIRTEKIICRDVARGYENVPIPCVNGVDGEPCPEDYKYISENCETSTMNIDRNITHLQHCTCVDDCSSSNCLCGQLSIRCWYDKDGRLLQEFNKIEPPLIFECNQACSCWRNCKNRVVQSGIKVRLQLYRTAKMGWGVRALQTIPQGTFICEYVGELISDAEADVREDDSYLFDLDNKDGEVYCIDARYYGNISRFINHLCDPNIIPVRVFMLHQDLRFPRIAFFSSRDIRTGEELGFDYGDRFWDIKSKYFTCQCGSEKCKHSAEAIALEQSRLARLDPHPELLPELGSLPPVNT

G9a [4] = molecular target: T1, G9a; experiment: Endoproteinase-coupled microfluidic capillary electrophoresis; format: biochemical
[5] = Mouse drug metabolism and pharmacokinetic studies; format: in vivo; conditions: intravenous, oral or intraperitoneal administration
G9a [6] = molecular target: T1, G9a; experiment: G9a fluorescence-polarization peptide displacement assay; format: binding
[7] = test system: DNA methylation on chr3 and chrX in MCF7 cells; experiment: DNA methylation microarray analysis, MCF7; format: cell-based, human; conditions: 14 d at 70 or 320 nM
SUV39H1 = SUV39H1 (Homo sapiens, UniProt O43463); experiment: BPS Bioscience assay, SUV39H1; format: biochemical
[8] = test system: H3K9me2 levels in J1 mES cells; experiment: Cellular potency; format: cell-based; conditions: Mus musculus, 48 h, read-out: IC50 cellular potency
[9] = test system: H3K9me2 at genomic loci on chr3 and chrX in MCF7 cells; experiment: ChIP-chip with H3K9me2 antibody; format: cell-based, human; conditions: 320 nM for 14 d
M4 = M4 (Homo sapiens, UniProt P08173); experiment: M4 functional assay; format: cell-based
MLL = MLL (Homo sapiens, UniProt Q03164); experiment: BPS Bioscience assay, MLL; format: biochemical
PRMT1 = PRMT1 (Homo sapiens, UniProt Q99873); experiment: BPS Bioscience assay, PRMT1; format: biochemical
MDA-MB-231 cells = experiment: MTT assay, MDA-MB-231; format: cell-based, human; conditions: Homo sapiens, MDA-MB-231, read-out: EC50 cellular toxicity (MTT)
[10] = test system: histone marks in MDA-MB-231 cells; experiment: Quantitative MS analysis of histone modifications; format: cell-based, human; conditions: 1 μM for 48 h
How it was run: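 MDA-MB-231 cells were treated at 1 µM for 48 h. Histones were acid-extracted, derivatized with propionic anhydride and digested with trypsin. Mock and treated samples carried D0 or D5 propionyl labels. Peptides were analysed by LC-MS/MS on an Orbitrap, with all data manually verified.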

[11] = assay results from BPS Bioscience

SUV39H1, sequence (O43463 whole entry, species assumed): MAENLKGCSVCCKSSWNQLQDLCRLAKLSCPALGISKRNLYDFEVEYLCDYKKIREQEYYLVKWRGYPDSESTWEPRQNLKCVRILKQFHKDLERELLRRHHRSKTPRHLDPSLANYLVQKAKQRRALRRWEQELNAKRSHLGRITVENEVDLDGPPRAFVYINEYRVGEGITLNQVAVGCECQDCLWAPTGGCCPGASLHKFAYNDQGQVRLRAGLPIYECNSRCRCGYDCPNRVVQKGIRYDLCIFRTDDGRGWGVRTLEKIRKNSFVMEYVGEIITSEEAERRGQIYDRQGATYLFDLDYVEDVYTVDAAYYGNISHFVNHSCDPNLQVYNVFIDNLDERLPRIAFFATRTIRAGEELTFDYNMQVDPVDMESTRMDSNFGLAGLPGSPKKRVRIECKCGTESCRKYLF
PRMT3, sequence (O60678 whole entry, species assumed): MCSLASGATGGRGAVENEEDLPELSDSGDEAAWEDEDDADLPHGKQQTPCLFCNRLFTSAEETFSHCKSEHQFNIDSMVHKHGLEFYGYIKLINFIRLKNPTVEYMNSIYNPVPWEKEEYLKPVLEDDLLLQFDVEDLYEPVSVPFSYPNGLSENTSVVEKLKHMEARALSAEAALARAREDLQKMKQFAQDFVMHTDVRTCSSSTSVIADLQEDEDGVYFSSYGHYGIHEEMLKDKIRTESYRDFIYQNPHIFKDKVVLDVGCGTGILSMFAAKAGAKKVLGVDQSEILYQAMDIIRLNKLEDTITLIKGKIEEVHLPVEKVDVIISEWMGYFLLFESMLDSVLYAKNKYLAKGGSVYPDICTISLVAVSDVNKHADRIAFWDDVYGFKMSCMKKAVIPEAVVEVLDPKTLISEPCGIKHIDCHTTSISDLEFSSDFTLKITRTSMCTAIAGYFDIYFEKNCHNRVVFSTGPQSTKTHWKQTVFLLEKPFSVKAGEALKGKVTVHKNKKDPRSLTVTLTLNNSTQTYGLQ
PRMT1, sequence (Q99873 whole entry, species assumed): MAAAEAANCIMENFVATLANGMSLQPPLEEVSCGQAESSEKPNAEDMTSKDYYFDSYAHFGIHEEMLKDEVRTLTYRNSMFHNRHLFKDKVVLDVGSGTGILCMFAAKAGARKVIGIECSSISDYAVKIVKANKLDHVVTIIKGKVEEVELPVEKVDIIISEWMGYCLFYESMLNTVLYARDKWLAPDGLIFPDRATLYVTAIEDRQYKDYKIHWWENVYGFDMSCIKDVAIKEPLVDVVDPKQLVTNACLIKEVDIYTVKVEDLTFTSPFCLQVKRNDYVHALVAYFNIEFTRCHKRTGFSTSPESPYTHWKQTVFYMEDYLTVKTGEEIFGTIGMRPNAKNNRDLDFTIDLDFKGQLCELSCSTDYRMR
M4, sequence (P08173 whole entry): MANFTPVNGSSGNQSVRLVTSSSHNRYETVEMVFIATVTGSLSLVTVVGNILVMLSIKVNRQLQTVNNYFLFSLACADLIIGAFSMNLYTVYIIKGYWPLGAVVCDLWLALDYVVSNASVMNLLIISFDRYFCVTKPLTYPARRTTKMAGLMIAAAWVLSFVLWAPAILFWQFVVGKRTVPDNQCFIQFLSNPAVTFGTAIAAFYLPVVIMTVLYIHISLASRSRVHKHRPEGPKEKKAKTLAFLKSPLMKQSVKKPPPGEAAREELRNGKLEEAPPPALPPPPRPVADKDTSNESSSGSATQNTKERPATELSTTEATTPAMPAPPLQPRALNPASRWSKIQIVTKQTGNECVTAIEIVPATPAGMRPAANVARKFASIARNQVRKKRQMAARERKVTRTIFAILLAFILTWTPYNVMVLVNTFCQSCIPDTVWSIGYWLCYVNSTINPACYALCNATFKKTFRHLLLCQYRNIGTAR

## COc1cc2c(NC3CCN(C(C)C)CC3)nc(C3CCCCC3)nc2cc1OCCCN1CCCC1 [UNC0638]
PRMT3
  IC50: > 10 µM
PRMT3; SAHH-coupled assay
  IC50: inactive
[1]
  DNA methylation of retrovirus LTR and MAGEA2 promoter: induced DNA hypomethylation in a concentration-dependent manner
[2]
  stability in cell media: did not produce degradation products
MCF7 cells
  clonogenicity: marked concentration-dependent reduction of clonogenicity
G9a [3]
  disassociation rate (kd): 0.057 s⁻¹
G9a [4]; Km of the peptide increased linearly with UNC0638 concentration
  mechanism of action versus peptide substrate: competitive with the peptide substrate
G9a [4]; apparent Km of SAM remained constant
  mechanism of action versus cofactor SAM: noncompetitive with cofactor SAM
[5]
  clearance: high
  half-life: short
  volume distribution: high
G9a [6]
  displacement of fluorescein-labeled 15-mer H3 peptide (residues 1–15): high efficiency
[7]
  total levels of DNA methylation on chr3 and chrX: not altered
SUV39H1
  IC50: > 10 µM
SUV39H1; [11]
  IC50: inactive
[8]
  IC50: 0.138 µM
[9]
  genomic regions containing H3K9me2 on chr3 and chrX: significantly fewer genomic regions containing H3K9me2
M4
  IC50: > 10 µM
MLL
  IC50: > 10 µM
MLL; [11]
  IC50: inactive
PRMT1
  IC50: > 10 µM
PRMT1; [11]
  IC50: inactive
MDA-MB-231 cells
  EC50: 11 µM
[10]
  levels of H3K9me2 by quantitative MS: considerably lower
  levels of H3K9me3 by quantitative MS: remained constant
  levels of H3K14ac by quantitative MS: doubled

Source: paper PMC3184254 (Nature Chemical Biology, 2011)
